# Data from ChEMBL document CHEMBL1137298, “2-triazole-substituted adenosines: a new class of selective A3 adenosine receptor agonists, partial agonists, and antagonists” (J Med Chem, 2006).
# The source made the active and inactive calls. No cut-off for these calls is given here.
# Experiments:
# Adenosine receptor A3 [1] = target: T1, Adenosine receptor A3 (Homo sapiens, UniProt P0DMS8); test: Displacement of [125I]AB-MECA from human Adenosine A3 receptor expressed in CHO cells; assay type: cell-based
# T1 sequence (P0DMS8 whole entry): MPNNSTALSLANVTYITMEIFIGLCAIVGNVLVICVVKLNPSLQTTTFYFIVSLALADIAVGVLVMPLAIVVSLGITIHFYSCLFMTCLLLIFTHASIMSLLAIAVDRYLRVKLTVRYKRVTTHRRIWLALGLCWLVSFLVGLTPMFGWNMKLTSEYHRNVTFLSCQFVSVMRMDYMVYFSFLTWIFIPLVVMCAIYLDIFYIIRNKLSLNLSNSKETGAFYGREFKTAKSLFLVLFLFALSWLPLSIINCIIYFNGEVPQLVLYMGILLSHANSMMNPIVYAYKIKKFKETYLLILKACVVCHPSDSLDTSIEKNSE
# Adenosine receptor A1 = target: T2, Adenosine receptor A1 (Homo sapiens, UniProt P30542); test: Displacement of [3H]CCPA from human Adenosine A1 receptor expressed in CHO cells; assay type: cell-based
# T2 sequence (P30542 whole entry): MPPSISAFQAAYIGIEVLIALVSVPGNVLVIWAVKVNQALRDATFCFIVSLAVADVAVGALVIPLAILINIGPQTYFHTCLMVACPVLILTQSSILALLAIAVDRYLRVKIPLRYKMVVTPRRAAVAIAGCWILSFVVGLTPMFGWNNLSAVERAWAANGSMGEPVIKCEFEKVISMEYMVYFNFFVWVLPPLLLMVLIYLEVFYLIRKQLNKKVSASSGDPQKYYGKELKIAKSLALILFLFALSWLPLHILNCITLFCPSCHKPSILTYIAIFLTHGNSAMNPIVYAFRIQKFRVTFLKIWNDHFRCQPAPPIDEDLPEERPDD
# Adenosine receptor A2a [2] = target: T3, Adenosine receptor A2a (Homo sapiens, UniProt P29274); test: Inhibition of [3H]CGS21680 binding to human Adenosine A2A receptor expressed in CHO cells at 10 uM; assay type: cell-based
# T3 sequence (P29274 whole entry): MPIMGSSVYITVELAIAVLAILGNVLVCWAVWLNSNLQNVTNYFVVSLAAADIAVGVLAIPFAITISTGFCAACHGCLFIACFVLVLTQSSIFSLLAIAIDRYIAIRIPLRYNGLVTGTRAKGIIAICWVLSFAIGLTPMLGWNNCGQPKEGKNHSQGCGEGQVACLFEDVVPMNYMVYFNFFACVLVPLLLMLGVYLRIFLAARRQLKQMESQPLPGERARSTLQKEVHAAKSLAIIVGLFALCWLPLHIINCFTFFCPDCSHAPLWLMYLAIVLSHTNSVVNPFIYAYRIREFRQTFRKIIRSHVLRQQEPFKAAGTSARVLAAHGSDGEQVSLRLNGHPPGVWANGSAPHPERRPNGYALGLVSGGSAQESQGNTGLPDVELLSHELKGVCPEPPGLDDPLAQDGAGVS
# Outline: (§1)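 Membranes from CHO cells stably transfected with human A1AR (radioligand [3H]CCPA) or human A2AAR (radioligand [3H]CGS21680), in Tris-HCl pH 7.4/MgCl2/EDTA buffer with adenosine deaminase. Compound tested at a fixed 10 µM. Result expressed as percent displacement of radioligand, n = 3 unless otherwise noted.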
# [3] = target: Adenosine receptor A2b (Homo sapiens) (UniProt P29275); test: Activity at human adenosine A2B receptor in CHO cells assessed as stimulation of cAMP production relative to NECA at 10 uM
# [4] = target: Adenosine receptors; A1 & A3 (Homo sapiens) (UniProt P30542+P0DMS8); test: Selectivity for human adenosine A3 over human adenosine A1 receptor; assay type: protein assay
# Adenosine receptor A3 [5] = target: T4, Adenosine receptor A3 (Rattus norvegicus, UniProt P28647); test: Displacement of [125I]AB-MECA from rat Adenosine A3 receptor expressed in CHO cells; assay type: cell-based
# T4 sequence (P28647 whole entry): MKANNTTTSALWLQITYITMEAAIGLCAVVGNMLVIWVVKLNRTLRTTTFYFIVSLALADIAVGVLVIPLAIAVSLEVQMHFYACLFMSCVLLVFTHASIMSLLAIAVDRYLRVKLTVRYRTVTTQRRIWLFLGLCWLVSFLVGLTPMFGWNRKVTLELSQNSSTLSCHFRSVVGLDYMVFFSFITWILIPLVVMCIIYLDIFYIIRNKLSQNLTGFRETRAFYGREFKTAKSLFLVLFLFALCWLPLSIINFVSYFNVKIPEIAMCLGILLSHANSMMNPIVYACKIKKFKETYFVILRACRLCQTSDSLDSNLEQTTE
# Outline: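 Membranes from CHO cells expressing rat A3AR, prepared in 50 mM Tris-HCl pH 7.4 with 10 mM MgCl2, 1 mM EDTA and 3 units/mL adenosine deaminase. Incubated with [125I]AB-MECA (0.5 nM final) and increasing compound concentrations for 60 min at 25 °C. Nonspecific binding defined with 10 µM NECA. GF/B filtration, gamma counting, Ki derived.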
# [6] = target: T5, Adenosine receptor A1 (Homo sapiens) (UniProt P30542); test: Inhibition of [3H]CCPA binding to human Adenosine A1 receptor expressed in CHO cells at 10 uM; assay type: cell-based; outline: as §1
# T5 sequence (whole entry): T2 sequence (P30542 whole entry)
# Adenosine receptor A2a [7] = target: T3, Adenosine receptor A2a; test: Displacement of [3H]CGS-21680 from human Adenosine A2A receptor expressed in CHO cells; assay type: cell-based
SMILES,Ki (Adenosine receptor A3 [1]) [nM],Ki (Adenosine receptor A1) [nM],inhibition (Adenosine receptor A2a [2]) [%],Activity [3],Selectivity ratio [4],Ki (Adenosine receptor A3 [5]) [nM],inhibition [6] [%],Ki (Adenosine receptor A2a [7]) [nM]
CNc1nc(-c2cn(Cc3cccc(Cl)c3)nn2)nc2c1ncn2[C@@H]1O[C@H](CO)[C@@H](O)[C@H]1O,81.1,956,39,< 50%,,,,
CNc1nc(-n2cc(CC3CCCCC3)nn2)nc2c1ncn2[C@@H]1O[C@H](CO)[C@@H](O)[C@H]1O,21.3,1430,16,< 50%,67,,,
CNc1nc(-n2ccnn2)nc2c1ncn2[C@@H]1O[C@H](CO)[C@@H](O)[C@H]1O,10.4,1000,13,,,,,
CNc1nc(-c2cn(Cc3ccccc3)nn2)nc2c1ncn2[C@@H]1O[C@H](CO)[C@@H](O)[C@H]1O,53.9,770,21,< 50%,,,,
CNc1nc(-c2cn(Cc3cccc(OC)c3)nn2)nc2c1ncn2[C@@H]1O[C@H](CO)[C@@H](O)[C@H]1O,86.1,957,43,< 50%,,,,
CNc1nc(-n2cc(-c3ccccc3)nn2)nc2c1ncn2[C@@H]1O[C@H](CO)[C@@H](O)[C@H]1O,14.9,,5,inactive,,,36,
CCCCc1cn(-c2nc(NC)c3ncn([C@@H]4O[C@H](C(=O)NCC)[C@@H](O)[C@H]4O)c3n2)nn1,5.6,750,43,inactive,,,,
CNc1nc(-n2cc(-c3ccccn3)nn2)nc2c1ncn2[C@@H]1O[C@H](CO)[C@@H](O)[C@H]1O,10.3,1970,40,inactive,,> 10000,,
CCCCc1cn(-c2nc(NC)c3ncn([C@@H]4O[C@H](CO)[C@@H](O)[C@H]4O)c3n2)nn1,11.7,,23,inactive,72,,,
CNc1nc(-n2cc(CN(C)C)nn2)nc2c1ncn2[C@@H]1O[C@H](CO)[C@@H](O)[C@H]1O,117,3800,6,inactive,,> 10000,,

# Second part, the molecule after the results:
Ki (Adenosine receptor A3 [1]) [nM],Ki (Adenosine receptor A1) [nM],inhibition (Adenosine receptor A2a [2]) [%],Activity [3],Selectivity ratio [4],Ki (Adenosine receptor A3 [5]) [nM],inhibition [6] [%],Ki (Adenosine receptor A2a [7]) [nM],SMILES
2.1,590,18,inactive,,,,,CCNC(=O)[C@H]1O[C@@H](n2cnc3c(NC)nc(-n4ccnn4)nc32)[C@H](O)[C@@H]1O
,,18,50%,,,,,CCNC(=O)[C@H]1O[C@@H](n2cnc3c(NC)nc(N=[N+]=[N-])nc32)[C@H](O)[C@@H]1O
1.8,1640,45,< 50%,910,,,,CCNC(=O)[C@H]1O[C@@H](n2cnc3c(NC)nc(-n4cc(-c5ccccn5)nn4)nc32)[C@H](O)[C@@H]1O
2.8,510,33,50%,,,,,CCNC(=O)[C@H]1O[C@@H](n2cnc3c(NC)nc(-n4cc(Cc5ccccc5)nn4)nc32)[C@H](O)[C@@H]1O
13.8,2920,18,< 50%,,,,,CCc1cn(-c2nc(NC)c3ncn([C@@H]4O[C@H](CO)[C@@H](O)[C@H]4O)c3n2)nn1
1.3,335,39,< 50%,260,312,,,CNc1nc(-n2cc(CC3CCCC3)nn2)nc2c1ncn2[C@@H]1O[C@H](CO)[C@@H](O)[C@H]1O
9.5,589,20,< 50%,,1790,,,CNc1nc(-n2cc(Cc3ccccc3)nn2)nc2c1ncn2[C@@H]1O[C@H](CO)[C@@H](O)[C@H]1O
45,1270,14,inactive,,,,,CNc1nc(-n2cc(CCO)nn2)nc2c1ncn2[C@@H]1O[C@H](CO)[C@@H](O)[C@H]1O
,,23,< 50%,,,,,CNc1nc(N=[N+]=[N-])nc2c1ncn2[C@@H]1O[C@H](CO)[C@@H](O)[C@H]1O
25.2,,14,< 50%,,> 10000,49,,CCCOc1ccc(-c2cn(-c3nc(NC)c4ncn([C@@H]5O[C@H](CO)[C@@H](O)[C@H]5O)c4n3)nn2)cc1
18,830,,,,,,6000,COc1ccc(Cl)cc1CNc1nc(-n2cc(CC3CCCC3)nn2)nc2c1ncn2[C@@H]1O[C@H](CO)[C@@H](O)[C@H]1O
11.5,1250,36,< 50%,,,,,CCNC(=O)[C@H]1O[C@@H](n2cnc3c(NC)nc(-n4cc(CC5CCCC5)nn4)nc32)[C@H](O)[C@@H]1O
